PMI act hi M6P: activators of human phosphomannose isomerase at near-saturating mannose 6-phosphate. coupled PMI enzyme assay, resazurin fluorescence, 20 min; active compounds read high; 1 = untreated enzyme, 0 = substrate-free blank. P34949. AID 1216. activation factor at 20 µM. 190,000 compounds, 0.34% hits;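 active = activation factor of 2 or more at 20 µM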
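Test system: Human PMI in coupled enzyme assay | Input: 15 ng/mL PMI | Medium: HEPES-buffered pH 7.4 with magnesium and detergent | Compound: One concentration, 20 µM, in 1% DMSO | Incubation: Enzyme reaction with compound 20 min at room temperature | Detection: Diaphorase-driven resazurin-to-resorufin fluorescence, excitation 544, emission 590 nm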
Tb hexokinase: blocks Trypanosoma brucei hexokinase 1 activity. 220,000 compounds, 0.11% hits. AID 1430. inhibition, % at 10 µM. recombinant TbHK1, G6PDH-coupled NADH A340;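 active = inhibition of 50% or more in the single-dose primary screen; inactive = inhibition below 50%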
PMI act: increases human mannose-6-phosphate isomerase activity; P34949; purified human PMI, coupled resazurin fluorescence, 20 min; active compounds read high; 1 = vehicle control, 0 substrate-free wells; activation factor at 20 µM; 190,000 compounds, 0.005% hits; AID 1214;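 active = activation factor of 2 or more at 20 µM, relative to plate controls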
p97 inhibitor: human p97 ATPase inhibition | recombinant p97 ATPase, Kinase-Glo ATP luminescence, 3 h | inhibition, % at 8 µM | 220,000 compounds, 0.42% hits | AID 1481; in the data active = inhibition above about 15%;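 note: 0% = DMSO vehicle and 100% = wells lacking enzyme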
Target sequence (P55072 whole entry, looked up): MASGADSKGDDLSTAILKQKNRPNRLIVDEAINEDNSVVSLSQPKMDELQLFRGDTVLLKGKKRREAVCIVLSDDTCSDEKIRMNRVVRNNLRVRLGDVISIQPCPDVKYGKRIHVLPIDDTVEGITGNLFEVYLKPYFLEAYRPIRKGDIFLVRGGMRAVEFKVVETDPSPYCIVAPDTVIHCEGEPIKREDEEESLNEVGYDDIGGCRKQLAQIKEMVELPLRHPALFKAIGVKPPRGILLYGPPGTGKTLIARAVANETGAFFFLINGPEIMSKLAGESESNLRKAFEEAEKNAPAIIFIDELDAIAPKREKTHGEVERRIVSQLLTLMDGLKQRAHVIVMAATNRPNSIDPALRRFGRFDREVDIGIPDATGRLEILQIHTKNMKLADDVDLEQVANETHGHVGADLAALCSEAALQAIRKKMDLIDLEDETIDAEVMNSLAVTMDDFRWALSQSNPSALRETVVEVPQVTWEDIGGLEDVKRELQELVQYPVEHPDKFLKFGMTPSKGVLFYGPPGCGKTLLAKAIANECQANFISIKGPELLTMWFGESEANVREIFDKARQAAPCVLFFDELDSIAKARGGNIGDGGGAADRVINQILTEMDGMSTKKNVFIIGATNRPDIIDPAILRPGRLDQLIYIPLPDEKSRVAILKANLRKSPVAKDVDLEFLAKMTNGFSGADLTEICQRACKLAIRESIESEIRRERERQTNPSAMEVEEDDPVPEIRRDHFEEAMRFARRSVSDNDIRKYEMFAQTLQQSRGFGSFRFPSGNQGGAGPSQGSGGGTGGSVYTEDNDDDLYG
Redox H2O2 prof: compounds producing H2O2 with reducing agent – biochemical, NIH compound library profiling, artefact control for MLSCN library redox annotation, primary screen; 200,000 compounds, 0.03% hits; DTT-dependent redox cycling H2O2, phenol red/HRP absorbance; 100% = 100 µM peroxide control, 0% = buffer; AID 878; activation, % at 10 µM;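 active = activation of at least 50% relative to the plate's high and low controls in the primary single-dose screen; inactive = activation below 50%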;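 note: compound incubated with DTT at 0.8 mM final as the reducing agent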
G6PDH CS: L. mesenteroides G6PDH inhibition counter-screen. 200,000 compounds, 0.12% hits. inhibition, % at 5 µM. Purified L. mesenteroides G6PDH, diaphorase/resazurin coupled fluorescence, 45 min; in the data active = inhibition above about 50%
The depositor's hits bear a star. Sampled rows, rich in hits. Any-hit rate of the full collection: about 0.91%.

How did COc1ccc(C(=O)c2ccccc2)cc1 do in these assays?
PMI act hi M6P: 1.1; Tb hexokinase: -2; PMI act: 1.2; p97 inhibitor: -3; Redox H2O2 prof: 0; G6PDH CS: 8

Results for O=C(CSc1nnc(Cn2c(=O)sc3ccccc32)n1-c1ccccc1)Nc1nccs1 ?
PMI act hi M6P: 1; Tb hexokinase: 1; PMI act: 0.9; p97 inhibitor: 15*; Redox H2O2 prof: -1; G6PDH CS: -3

How did S=C1NC2(CCCC2)Nc2ccccc21 do in these assays?
PMI act hi M6P: 2.3*; Tb hexokinase: -5; PMI act: 1.7; p97 inhibitor: 3; Redox H2O2 prof: 0; G6PDH CS: 11

Results for Cc1cccc(NC2=C/C(=N/S(=O)(=O)c3cccs3)c3ccccc3C2=O)c1 ?
PMI act hi M6P: 0.4; Tb hexokinase: -5; PMI act: 1; p97 inhibitor: 1; Redox H2O2 prof: 6; G6PDH CS: 53*

Results for CC(C)[C@H](NS(=O)(=O)c1cccc(Cl)c1)C(=O)OCC(=O)N1CCN(c2ccccc2)CC1 ?
PMI act hi M6P: 2*; Tb hexokinase: -4; PMI act: 1.4; p97 inhibitor: -2; Redox H2O2 prof: 0; G6PDH CS: -14

What do the screens show for `O=C(c1ccccc1)[C@@H]1[C@@H]2C(=O)N(c3ccc(F)cc3)C(=O)[C@@H]2C2CCCN21` (stereo not given in full)?
Tb hexokinase: 1; p97 inhibitor: 7

What do the screens show for `O=C(N/N=C/c1ccc(-c2ccc(S(=O)(=O)Nc3ncccn3)cc2)o1)c1cc2ccccc2cc1O`?
PMI act hi M6P: 1.1; Tb hexokinase: -36; PMI act: 0.9; p97 inhibitor: 15*; Redox H2O2 prof: 0; G6PDH CS: 17

Results for O=C(Cc1ccccc1)N/N=C/c1ccc2cccc(O)c2n1 ?
PMI act hi M6P: 0.6; Tb hexokinase: -12; PMI act: 0.9; p97 inhibitor: 5; Redox H2O2 prof: 0; G6PDH CS: 56*

How did CN(C)CCCNC(=S)NCCNc1nc2cc3c(cc2cc1C#N)OCO3 do in these assays?
PMI act hi M6P: 1; Tb hexokinase: 4; PMI act: 1; p97 inhibitor: 12; Redox H2O2 prof: 0; G6PDH CS: 2

Results for O=C(COC(=O)c1c[nH]c(=O)[nH]c1=O)Nc1ccccc1 ?
PMI act hi M6P: 1; Tb hexokinase: 1; PMI act: 1.1; p97 inhibitor: 3; Redox H2O2 prof: 1; G6PDH CS: 5

What do the screens show for `CC(Cc1ccccc1)N/C=C1\CC(=O)NC1=O` (stereo not given)?
PMI act hi M6P: 1; Tb hexokinase: 1; PMI act: 1; p97 inhibitor: 4; Redox H2O2 prof: 2; G6PDH CS: -5

What do the screens show for `OCc1ccnc2c(O)cccc12`?
PMI act hi M6P: 0.4; Tb hexokinase: 14; PMI act: 0.5; p97 inhibitor: 2; Redox H2O2 prof: 0; G6PDH CS: 59*

Results for COc1cc2c(cc1OC)-c1cc3ccc4c(c3c[n+]1CC2)OCO4 ?
PMI act hi M6P: 0.5; Tb hexokinase: -306; PMI act: 0.8; p97 inhibitor: 11; Redox H2O2 prof: 0; G6PDH CS: 52*

How did O=C1C(Cl)=C(NCCN2CCCCC2)C(=O)c2ccccc21 do in these assays?
PMI act hi M6P: 0.5; Tb hexokinase: -4; PMI act: 0.9; p97 inhibitor: 3; Redox H2O2 prof: 0; G6PDH CS: 51*

Results for Cc1c(C)n(CC(O)CN2C(=O)c3ccccc3S2(=O)=O)c2ccccc12 (stereo not given) ?
PMI act hi M6P: 0.9; Tb hexokinase: -6; PMI act: 0.9; p97 inhibitor: -2; Redox H2O2 prof: 0; G6PDH CS: 8

What do the screens show for `CC(C)CNC(=S)N1CCC(NC(=O)c2ccco2)CC1`?
PMI act hi M6P: 0.9; Tb hexokinase: 0; PMI act: 1; p97 inhibitor: 0; Redox H2O2 prof: 0; G6PDH CS: 7

How did O=c1[nH]cnc(O)c1C(c1ccc2c(c1)OCO2)c1c(O)nc[nH]c1=O do in these assays?
PMI act hi M6P: 1; Tb hexokinase: 1; PMI act: 1.1; p97 inhibitor: 5; Redox H2O2 prof: -1; G6PDH CS: 7

Results for C/C(=N\Nc1cccc([N+](=O)[O-])c1)c1cc(F)ccc1O ?
Tb hexokinase: -16; p97 inhibitor: -1

What do the screens show for `COC(=O)c1ccc(-c2ccc(C(c3c(C)[nH][nH]c3=O)c3c(C)[nH][nH]c3=O)o2)cc1`?
PMI act hi M6P: 1; Tb hexokinase: -11; PMI act: 0.5; p97 inhibitor: 11; Redox H2O2 prof: 0; G6PDH CS: 24

Results for Nc1ccc(S(=O)(=O)NNC(=O)C(=O)NNc2ccccc2)cc1 ?
PMI act hi M6P: 2.3*; Tb hexokinase: 4; PMI act: 1.6; p97 inhibitor: 2; Redox H2O2 prof: 1; G6PDH CS: 4

How did O=C(c1ccco1)N1CCN(S(=O)(=O)Cc2ccccc2Cl)CC1 do in these assays?
PMI act hi M6P: 0.7; Tb hexokinase: -2; PMI act: 1; p97 inhibitor: 3; Redox H2O2 prof: -1; G6PDH CS: 9

Results for O=C(CCl)Nc1cn(-c2ccccc2)nc1-c1ccccc1 ?
PMI act hi M6P: 0.9; Tb hexokinase: 4; PMI act: 1; p97 inhibitor: 15*; Redox H2O2 prof: -1; G6PDH CS: -4

Results for CN(C)c1ccc(/C=C2\C(=O)N(c3ccc([N+](=O)[O-])cc3)N=C2N2CCOCC2)cc1 ?
Tb hexokinase: -13; p97 inhibitor: 23*; Redox H2O2 prof: 1

How did O=C(C1=C[C@@H]2[C@H]3C(=O)N(c4ccccc4Cl)C(=O)[C@H]3[C@@H](C(=O)c3ccc(Cl)cc3)N2C=C1)c1ccccc1 do in these assays?
PMI act hi M6P: 1.1; Tb hexokinase: -3; PMI act: 1.3; p97 inhibitor: 11; Redox H2O2 prof: 0; G6PDH CS: 14

What do the screens show for `O=C(COC(=O)c1ccc(OC(F)F)cc1)NCCCN1CCCC1=O`?
Tb hexokinase: -1; p97 inhibitor: 3

What do the screens show for `C/C(=N\Nc1ccc(F)cc1F)c1ccc(Br)s1`?
PMI act hi M6P: 2.6*; Tb hexokinase: 2; PMI act: 1.7; p97 inhibitor: 3; Redox H2O2 prof: -2; G6PDH CS: -6

What do the screens show for `CCCN(CCC)S(=O)(=O)c1ccc(NS(=O)(=O)c2ccc(F)cc2)cc1`?
PMI act hi M6P: 0.9; Tb hexokinase: -1; PMI act: 0.9; p97 inhibitor: 1; Redox H2O2 prof: 4; G6PDH CS: 1

Results for Cc1ccc(N2C(=O)[C@@H]3[C@H](C2=O)[C@H]2C=C(C(=O)c4ccccc4)C=CN2[C@@H]3C(=O)c2ccc(Cl)cc2)cc1 ?
PMI act hi M6P: 2.1*; Tb hexokinase: -7; PMI act: 1.6; p97 inhibitor: 2; Redox H2O2 prof: 0; G6PDH CS: 7

What do the screens show for `CC(C)Cc1c2c([nH]c(=S)c1C#N)CCCC2`?
PMI act hi M6P: 2*; Tb hexokinase: -4; PMI act: 1.6; p97 inhibitor: 1; Redox H2O2 prof: 0; G6PDH CS: -3

Results for Cc1ccc2[nH]cc(C(=O)NCc3cccs3)c(=O)c2c1 ?
PMI act hi M6P: 1; Tb hexokinase: 0; PMI act: 0.9; p97 inhibitor: -5; Redox H2O2 prof: 0; G6PDH CS: -7

Screening results from PubChem.
